Screens (PubChem BioAssay)
PfGluPho inh: PfG6PD (Plasmodium falciparum) enzyme inhibition | PfGluPho enzyme, NADPH resazurin-diaphorase fluorescence | inhibition, % at 20 µM | 0.78% of 350,000 active | AID 504690;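 active means inhibition reaching at least a set limit at 20 µM in the primary screen, cut at about 59% in these data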;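 further: 0% = DMSO wells with substrate and 100% = DMSO wells lacking glucose-6-phosphate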
Diaph inh CS: diaphorase inhibition or chemical oxidation counter-screen. inhibition, % at 20 µM. diaphorase resazurin-to-resorufin fluorescence, NADH, 16 min; bacterial (C. kluyveri) enzyme, not human. 0.69% of 190,000 active;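 active means primary screen inhibition at 20 µM above a set limit, cut at about 50% in these data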;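 further: plate controls were DMSO with full reaction for no effect and wells lacking NADH for full effect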
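Test system: diaphorase enzyme from Clostridium kluyveri; amount: diaphorase at 0.14 U/mL in enzyme working solution; detection: fluorescence of resorufin formed from resazurin, Ex 544/Em 590 nm; times: reaction incubation of 16 min at room temperature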
G6PDH CS: counter-screen for G6PDH assay hits: L. mesenteroides G6PDH inhibition; Purified L. mesenteroides G6PDH, diaphorase/resazurin coupled fluorescence, 45 min; inhibition, % at 5 µM; 0.12% of 200,000 active; AID 1020
L major viab: Leishmania major promastigote growth inhibition; Leishmania major promastigotes, resazurin fluorescence viability; 9% of 200,000 active; inhibition, % at 10 µM;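 further: promastigotes grown with compound for 44 hours at 28 °C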
Diaph act CS: activates diaphorase or chemically reduces, flagging diaphorase assay artifacts; Diaphorase/resazurin coupled assay, resorufin fluorescence, 16 min; stronger effect = higher value; 1 = vehicle wells, 0 = NADH-free wells; activation factor at 20 µM; 0.005% of 190,000 active; AID 1229;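 active means diaphorase activity raised at least twofold by the compound at 20 µM; inactive means activation factor below 2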
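Material: purified diaphorase enzyme from Clostridium kluyveri; Also added: 0.114 mM NADH and 0.1 mM resazurin, final amounts; Doses: single compound dose of 20 µM, 1% DMSO final; Times: 16 min enzyme reaction, ambient temperature; Detection: resorufin fluorescence, excitation 544 nm, emission 590 nm; Measure: increased resorufin signal from activators or reducing compounds.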
DTT redox prof: compounds producing H2O2 with reducing agent – biochemical, NIH compound library profiling, artefact control for MLSCN library redox annotation, primary screen; 0.03% of 200,000 active; activation, % at 10 µM; DTT-dependent redox cycling H2O2, phenol red/HRP absorbance; 100% = 100 µM peroxide control, 0% = buffer;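 active means activation of at least 50% relative to the plate's high and low controls in the primary single-dose screen; inactive means activation below 50%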;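 further: compound incubated with DTT at 0.8 mM final as the reducing agent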
Active calls of the source: *; · = not tested or not shown. This is one part of a sample in which hits are shown more often than they occur. Unless noted, no stated cut-off is given here; in the data, active means inhibition above about 50%; inactive means the rest.

SMILES	PfGluPho inh	Diaph inh CS	G6PDH CS	L major viab	Diaph act CS	DTT redox prof
COc1cc(/C=N/NC(=O)Cc2csc(N3CCOCC3)n2)cc(OC)c1O	13.4	1.3	10.0	-5.0	1	-1.6
CC(C)Oc1cccc(C(=O)C2CCCN(Cc3ccc(Oc4ncccn4)cc3)C2)c1 (centres undefined)	17.6	14.6	10.4	79.1*	0.9	-1.3
COc1cc(-c2nc(-c3ccccc3)c(-c3cccs3)[nH]2)cc(OC)c1O	33.7	42.3	7.0	47.4	0.6	-0.2
COC(=O)Nc1cc(C)nc2ccccc12	-6.3	-0.5	-4.0	55.3*	1	-0.8
Cc1noc(C)c1S(=O)(=O)N1CCC(C(=O)NC2CCCc3ccccc32)CC1 (centres undefined)	-15.6	15.6	3.7	60.2*	0.8	-0.8
OCCN1CCN(C(=S)Nc2cccc(C(F)(F)F)c2)CC1	-8.4	·	·	·	·	·
CN(C)S(=O)(=O)c1ccc(Cl)c(NC(=O)CN2C(=O)NC3(CCc4ccccc43)C2=O)c1 (centres undefined)	11.5	·	·	·	·	·
O=CN1CCN(C(C(=O)NC2CCCCC2)c2ccc(Cl)cc2)CC1 (centres undefined)	-6.2	·	·	·	·	·
CCCCCCCn1c2c(c(=N)c3c1CCC3)CCCC2	20.5	3.2	0.7	100.4*	1	-0.9
C=C(C)C1CC=C(CN2CC(C)OC(C)C2)CC1 (centres undefined)	-4.0	-0.7	3.8	87.6*	1	-11.3
CN(C)CCOc1nc(-c2ccccc2)nc2c1oc1ccccc12	11.1	-39.9	-1.8	99.8*	1.4	4.0
Cc1ccc(C)c(OCCn2c(=O)c3c(ncn3C3CCCC3)n(Cc3ccccc3)c2=O)c1	22.6	18.9	-3.1	96.3*	0.8	1.5
CC1=C(/C=C/C(C)=N\NC(=O)c2ccncc2)C(C)(C)CCC1	-9.8	2.8	15.9	81.4*	1	-0.5
CN(C)CCCn1c(NC(=O)C2CCCCC2)nc2ccccc21	-2.8	5.6	-7.6	-3.1	0.9	-1.1
Cc1ccc2[nH]c3c(N4CCOCC4)ncnc3c2c1	16.2	7.7	-0.6	35.4	0.9	-0.1
COc1ccc(C(C(=O)NC2CCCC2)N(C(=O)c2snc(-c3ccc(F)cc3)c2N)c2ccc(F)cc2)cc1 (centres undefined)	-21.5	-0.7	-3.5	71.0*	1	-3.0
C=CCOc1c(Br)cc(CNc2ccc(NC(=O)C(C)C)c(OC)c2)cc1OC	17.4	45.4	43.7	99.2*	0.5	1.7
CC(=O)c1cc2cc(O)ccc2o1	7.8	-3.6	5.8	3.0	1	1.7
NNC(=O)c1cnn(-c2ccccc2)c1-n1cccc1	17.7	40.8	2.6	-2.7	0.6	-1.2
CC1CCCC(C)N1C(=O)COC(=O)c1cc(=O)[nH]c2ccccc12 (centres undefined)	8.0	·	·	·	·	·
COc1cccc(-n2c(SCC(=O)N3c4ccccc4CC3C)nnc2-c2ccco2)c1 (centres undefined)	3.9	21.4	5.4	53.4*	0.8	0.1
Cc1ccn2c(NC3CCCC3)c(-c3ccccn3)nc2c1	5.2	2.8	24.0	100.6*	1	-0.5
O=[N+]([O-])c1ccc(N/N=C/c2cccnc2)cc1	31.0	·	·	·	·	·
COc1ccc(/C=C/C(=O)c2cc(F)ccc2OC(=O)c2ccccc2)cc1OC	7.2	·	·	100.3*	·	-3.7
O=C(NC1=C(Nc2ccc(Cl)cc2)C(=O)c2ccccc2C1=O)c1ccccc1	44.6	32.9	42.9	77.7*	0.7	-0.5
SMILES	PfGluPho inh	Diaph inh CS	G6PDH CS	L major viab	Diaph act CS	DTT redox prof
Cc1nn(CCCC(=O)Nc2cc(Oc3ccccc3)cc([N+](=O)[O-])c2)c(C)c1[N+](=O)[O-]	21.8	22.1	-26.4	98.8*	0.8	2.0
Cc1nn(-c2ccccc2)c(N2CCCC2)c1/C=N/NC(=S)Nc1cc(C(F)(F)F)ccc1Cl	2.9	7.8	-12.7	9.9	0.9	0.6
O=C(C[n+]1ccc(CCSc2ccc(F)cc2)cc1)c1ccccc1	70.2*	-17.7	-0.5	6.3	1.2	-0.2
CN(Cc1ccncn1)C(=O)CC1C(=O)NCCN1Cc1cccc(Oc2ccccc2)c1 (centres undefined)	3.9	5.3	14.8	94.7*	0.9	-0.6
CC(=O)Nc1ccccc1-c1nc2ccccc2nc1OCC(=O)c1ccc(Cl)cc1	-5.5	9.2	-17.8	-1.1	0.9	0.4
Cc1nn(-c2ccccc2)c(C)c1-c1ccccc1O	-8.0	·	·	·	·	·
CCOC(=O)C(C)(C)N(Cc1ccc(C)cc1)S(=O)(=O)c1ccc(Cl)c([N+](=O)[O-])c1	3.5	5.1	-2.9	99.8*	0.9	0.8
Cc1ccc(CNC(=O)c2ccc3c(=O)[nH]c4c(C(=O)NCC5CCCO5)sc(=S)n4c3c2)cc1 (centres undefined)	-4.0	78.7*	4.7	0.0	0.2	-0.3
CC(=O)NC(Cc1c[nH]c2ccccc12)C(=O)OCC(=O)Nc1ccc2c(c1)OCO2 (centres undefined)	-5.2	18.9	13.2	1.7	0.8	-2.2
CCN(CC)S(=O)(=O)c1ccc(N/N=C/c2cc(OC)ccc2O)nc1	-8.0	7.2	19.0	91.8*	0.9	-0.3
CCOc1cc(/C=C2\CCn3c2nc2cc(Cl)ccc2c3=O)ccc1O	1.2	·	·	·	·	·
COc1ccccc1NC(=O)Nc1nc(CC(=O)Nc2ccc(N(C)C)cc2)cs1	26.0	·	·	·	·	·
CCOC(=O)c1c(C)[nH]c(C)c1C(=O)COC(=O)c1cccc(S(=O)(=O)N(CC)CC)c1	22.6	-6.6	5.4	98.5*	1.1	3.7
Cc1cccn2c(=O)nc(SCC(=O)NCc3ccc(F)cc3)nc12	7.0	·	·	·	·	·
COc1ccc([N+](=O)[O-])cc1NC(=O)CC(c1ccccc1)c1ccccc1	5.9	3.9	-0.9	2.1	1	0.8
COc1cc(OC)c(C2C3=C(CCCC3=O)Nc3nc4ccccc4n32)cc1OC (centres undefined)	12.3	13.9	8.0	99.4*	0.9	-2.1
NC1=NC(=O)/C(=C/c2c(OS(=O)(=O)c3ccc(Cl)cc3)ccc3ccccc23)S1	4.8	3.8	-1.3	60.8*	1	1.2
CCN(CC)S(=O)(=O)c1ccc(C(=O)OCCN2C(=O)c3cccc4c(N5CCOCC5)ccc(c34)C2=O)cc1	3.6	23.2	-20.0	21.2	0.8	-0.5
O=C1CC(/C=C/c2ccco2)=Nc2ccccc2N1	18.4	24.6	-3.9	-0.8	0.8	-0.6
CC1=C(C#N)C(=O)NC(=O)/C1=C\c1ccc(-c2cc(C)c(C)cc2[N+](=O)[O-])o1	29.8	60.9*	27.5	3.1	0.4	-2.1
CC1CC(C)CN(CCCOc2ccccc2[N+](=O)[O-])C1 (centres undefined)	-6.4	15.0	15.8	81.0*	0.8	-0.5
O=C(CN(C1CC1)S(=O)(=O)c1ccc(S(=O)(=O)NC2CCCCC2)cc1)Nc1ccccc1	7.8	32.6	7.3	100.0*	0.7	3.2
O=c1cc(CSc2ccc(Cl)cc2)nc(-c2ccncc2)[nH]1	-15.5	-5.5	-0.9	-9.0	1.1	0.0
NS(=O)(=O)c1cccc(NC(=O)CCN2C(=O)C3CCCCC3C2=O)c1 (centres undefined)	9.6	·	·	·	·	·
CCOC(=O)N1CCN(CC(O)COc2c(C)cc(C)cc2C)CC1 (centres undefined)	-7.5	·	·	·	·	·
Cc1ccc(S(=O)(=O)CCC(=O)OCC(=O)Nc2cc(S(=O)(=O)N3CCOCC3)ccc2C)cc1	-5.5	·	·	·	·	·
CC(C)(Oc1ccc(Cl)cc1)C(=O)N(Cc1ccccc1)c1ccccn1	0.0	13.5	9.0	87.0*	0.9	0.2
CCC1=NNc2cccc3c(OC)ccc1c23	·	6.8	19.9	100.5*	0.9	1.5
CCc1ccc(N(CC)C(=O)c2cn(C)c(=O)c3ccccc23)cc1	7.4	·	·	·	·	·
